Here are results for one compound from BindingDB's records for doi:10.1021/jm048999e (2005).

In the experiment the target is T1, 5-hydroxytryptamine receptor 1A (Rattus norvegicus, UniProt P19327).
T1 sequence (P19327 whole entry): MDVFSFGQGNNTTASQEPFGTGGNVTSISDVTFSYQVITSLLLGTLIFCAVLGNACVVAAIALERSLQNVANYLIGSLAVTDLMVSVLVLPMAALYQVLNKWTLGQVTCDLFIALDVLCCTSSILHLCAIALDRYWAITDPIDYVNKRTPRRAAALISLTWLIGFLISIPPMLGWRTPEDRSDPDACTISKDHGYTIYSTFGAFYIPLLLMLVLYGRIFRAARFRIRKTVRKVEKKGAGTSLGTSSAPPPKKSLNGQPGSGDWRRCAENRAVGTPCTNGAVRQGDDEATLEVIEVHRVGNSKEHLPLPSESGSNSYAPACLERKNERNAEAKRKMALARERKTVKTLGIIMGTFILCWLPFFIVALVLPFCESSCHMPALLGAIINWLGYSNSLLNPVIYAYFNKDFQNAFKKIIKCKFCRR
Briefly: In vitro inhibition of [3H]8-OH-DPAT binding to 5-hydroxytryptamine 1A receptor in rat cerebral cortex membranes. Put shortly:
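Rat cerebral cortex membranes (about 1 mg protein) incubated 15 min at 37 °C with 0.6 nM [3H]-8-OH-DPAT in 50 mM Tris-HCl, pH 7.4, containing 10 nM clonidine and 30 nM prazosin. Nonspecific binding with 10 µM 5-HT. Compounds screened at 10^-6 M; curves run if displacement exceeded 55%. Filtration, scintillation counting, triplicates, 2-4 experiments; Ki by Cheng-Prusoff.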

As for `O=c1n(CN2CCN(c3cccc4ccccc34)CC2)c(O)c2n1CCC2` [2-(4-Naphthalen-1-yl-piperazin-1-ylmethyl)-tetrahydro-pyrrolo[1,2-c]imidazole-1,3-dione], the affinity, expressed as Ki, was 0.0104 µM.
